These results are taken from ChEMBL document CHEMBL4706676 (Bioorg Med Chem Lett, 2021).

What all share (assay type): functional, cell-based
In assay [1] the test system is DU-145. The assay is described as follows: Antiproliferative activity against human DU-145 cells assessed as reduction in cell viability. The method, boiled down: (§1)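 Human prostate cancer cells taken from exponential-phase culture, seeded at 8000–12,000 cells/well and allowed 24 h recovery. Compounds then added at 10 half-log concentrations in triplicate, with medium-only controls, for a total 96 h exposure. After a PBS wash, cells stained with propidium iodide plus 0.1% Triton X-100 for 1–2 h at room temperature. Fluorescence read (ex 530/em 620 nm) as attached viable cells. IC50 from 4-parameter curve fit, geometric mean of three independent experiments.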

Assay [2] concerns CWR22R. As to the kind of experiment: Antiproliferative activity against human 22Rv1 cells assessed as reduction in cell viability. The gist of the method:
as §1

Assay [3] deals with LNCaP. As to the kind of experiment: Antiproliferative activity against human LNCaP cells assessed as reduction in cell viability. The gist of the method: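 Human prostate cancer cells taken from exponential-phase culture, seeded at 8000–12,000 cells/well and allowed 24 h recovery. Compounds then added at 10 half-log concentrations in triplicate, with medium-only controls, for a total 96 h exposure. After a PBS wash, cells stained with propidium iodide plus 0.1% Triton X-100 for 1–2 h at room temperature. IC50 from 4-parameter curve fit, geometric mean of three independent experiments.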

Assay [4] deals with VCaP. The assay is described as follows: Antiproliferative activity against human VCaP cells assessed as reduction in cell viability. The method, boiled down:
as §1

pIC50: −log10 of the molar value.

On to `CC(O)(C[S+]([O-])c1ccc(C(F)(F)F)cc1)C(=O)Nc1ccc([N+](=O)[O-])cc1C(F)(F)F` (stereo not drawn), for which the pIC50 in assay [1] (Homo sapiens, DU-145) is 4.44; in assay [2] (Homo sapiens, 22Rv1), 4.68; in assay [3] (Homo sapiens, LNCaP) it was 4.59; in assay [4], 4.62.
Turning to `CC(O)(C[S+]([O-])c1ccc(F)cc1F)C(=O)Nc1ccc([N+](=O)[O-])cc1C(F)(F)F` (stereo not drawn), the pIC50 in assay [1] (Homo sapiens, DU-145) was less than 4.00; in assay [2] (Homo sapiens, 22Rv1), 4.29; in assay [3] (Homo sapiens, LNCaP), 4.61; in assay [4] it was less than 4.00.
For the compound `CC(O)(C[S+]([O-])c1ccc(C(F)(F)F)cn1)C(=O)Nc1ccc([N+](=O)[O-])cc1C(F)(F)F` (stereo not drawn), the pIC50 in assay [1] (Homo sapiens, DU-145) is less than 4.00; in assay [2] (Homo sapiens, 22Rv1), less than 4.00; in assay [3] (Homo sapiens, LNCaP), less than 4.00; in assay [4], less than 4.00.
Turning to `CC(O)(C[S+]([O-])c1ccccn1)C(=O)Nc1ccc([N+](=O)[O-])cc1C(F)(F)F` (stereo not drawn), the pIC50 in assay [1] (Homo sapiens, DU-145) was less than 4.00; in assay [2] (Homo sapiens, 22Rv1), less than 4.00; in assay [3] (Homo sapiens, LNCaP), less than 4.00; in assay [4] it was 4.00.
For the compound `CC(O)(C[S+]([O-])c1ccc(C(F)(F)F)cn1)C(=O)Nc1ccc(C#N)c(C(F)(F)F)c1` (stereo in doubt; form 2), the pIC50 is less than 4.00 in assay [1] (du-145), 4.11 in assay [2] (cwr22r) and less than 4.00 in assay [3] (lncap).
For the compound `CC(O)(C[S+]([O-])c1ccc(OC(F)(F)F)cc1)C(=O)Nc1ccc(C#N)c(C(F)(F)F)c1` (stereo not drawn), the pIC50 in assay [1] (Homo sapiens, DU-145) was 4.28; in assay [2] (Homo sapiens, 22Rv1) it was 4.39; in assay [3] (Homo sapiens, LNCaP), 4.44; in assay [4], 4.27.
Take `CC(O)(C[S+]([O-])c1ccc(OC(F)(F)F)cc1)C(=O)Nc1ccc([N+](=O)[O-])cc1C(F)(F)F` (stereo not drawn): the pIC50 was less than 4.00 in assay [1] (Homo sapiens, DU-145); less than 4.00 in assay [2] (Homo sapiens, 22Rv1); less than 4.00 in assay [3] (Homo sapiens, LNCaP); less than 4.00 in assay [4].
Consider `CC(O)(C[S+]([O-])c1ccc(C(F)(F)F)cn1)C(=O)Nc1ccc(C#N)c(C(F)(F)F)c1` (stereo in doubt; form 1), for which the pIC50 in assay [1] (Homo sapiens, DU-145) is 4.00; in assay [2] (Homo sapiens, 22Rv1), 4.18; in assay [3] (Homo sapiens, LNCaP), 4.02; in assay [4], less than 4.00.
For `CC(O)(C[S+]([O-])c1ccccn1)C(=O)Nc1ccc(C#N)c(C(F)(F)F)c1` (stereo not drawn), in that order: less than 4.00, less than 4.00, less than 4.00 and less than 4.00.
For the compound `CC(O)(C[S+]([O-])c1ccc(F)c(F)c1)C(=O)Nc1ccc([N+](=O)[O-])cc1C(F)(F)F` (single isomer, unassigned), the pIC50 in assay [1] (Homo sapiens, DU-145) is less than 4.00; in assay [2] (Homo sapiens, 22Rv1), less than 4.00; in assay [3] (Homo sapiens, LNCaP) it was less than 4.00; in assay [4], less than 4.00.
Regarding `CC(O)(C[S+]([O-])c1ccccc1OC(F)(F)F)C(=O)Nc1ccc([N+](=O)[O-])cc1C(F)(F)F` (stereo not drawn), the pIC50 in assay [1] (Homo sapiens, DU-145) is 4.51; in assay [2] (Homo sapiens, 22Rv1), 4.82; in assay [3] (Homo sapiens, LNCaP) it was 5.04; in assay [4] it was 4.68.

The term pIC50 denotes the negative decadic logarithm of the IC50, by convention in mol/L.
